Most compounds without a hit are left out; they make up all but 2.1% or so of the library.
aDG glyco up: activators of alpha-DG glycosylation, primary screen, uHTS, Pro5-aDG cells, AlphaScreen; 0.22% of 360,000 active; alpha-DG glycosylation AlphaScreen (IIH6); 0% Pro5, 100% B10-LARGE cell signal; activation, % at 10 µM;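 active = activation of at least 8% versus controls, or a plate z-score of at least 8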;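 also: Pro5 are CHO cells carrying HIG-tagged alpha-DG that lacks glycosylation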
PfG6PD inh: PfG6PD enzyme inhibitors, primary screen, biochemical, fluorescence intensity, uHTS | glucose-6-phosphate dehydrogenase-6-phosphogluconolactonase (Plasmodium falciparum 3D7) | PfGluPho enzyme, NADPH resazurin-diaphorase fluorescence | inhibition, % at 20 µM | 0.78% of 350,000 active | AID 504690, 2011;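 active = inhibition reaching at least a set limit at 20 µM in the primary screen, cut at about 59% in these data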;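 also: 0% = DMSO wells with substrate and 100% = DMSO wells lacking glucose-6-phosphate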
Beta2AR agonist: beta2AR agonists driving receptor internalization, primary screen, cell-based, FAP fluorogen, flow cytometry. Beta-2 adrenergic receptor (Homo sapiens), P07550. Am2.2-beta2AR cells. response, % (test concentration not listed). 0.43% of 340,000 active. AID 504454, 2011;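 active = response above a set limit, near 3 SD of response in nonfluorescent compounds, cut at about 42% in these data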
Target sequence (P07550 whole entry, looked up): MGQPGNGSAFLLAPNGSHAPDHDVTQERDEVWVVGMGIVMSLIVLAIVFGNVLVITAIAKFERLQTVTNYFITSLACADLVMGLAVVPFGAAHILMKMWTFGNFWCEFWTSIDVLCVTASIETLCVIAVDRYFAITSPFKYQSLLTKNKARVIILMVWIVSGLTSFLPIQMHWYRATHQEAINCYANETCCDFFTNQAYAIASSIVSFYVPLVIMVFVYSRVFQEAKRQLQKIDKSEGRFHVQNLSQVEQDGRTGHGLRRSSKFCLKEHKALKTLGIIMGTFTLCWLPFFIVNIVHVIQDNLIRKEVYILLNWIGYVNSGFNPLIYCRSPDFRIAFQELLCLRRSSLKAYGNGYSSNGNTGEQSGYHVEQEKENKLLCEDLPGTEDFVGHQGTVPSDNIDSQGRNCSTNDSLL
Cardio protect: cardioprotection against H2O2-induced cell death, primary screen, uHTS, H9c2 cells, ATPLite luminescence; 0.63% of 360,000 active; protection from H2O2 cell death, % at 20 µM; H9c2 cardiomyocytes, H2O2 injury protection, 2 h;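 active = compounds giving at least 50% protection of heart cells from peroxide-induced death in the single-dose screen, raw or plate-pattern-corrected value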;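 also: 0% = DMSO wells with peroxide and 100% = DMSO wells without peroxide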
HKDC1 inh: HKDC1 hexokinase inhibitors, primary screen, biochemical, fluorescence, uHTS | recombinant HKDC1, G6PDH/diaphorase resazurin coupled fluorescence | inhibition, % at 20 µM | 0.16% of 340,000 active;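 active = inhibition above about 35% when tested at 20 µM, limit read from the data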;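 also: plate controls were DMSO wells with enzyme for no effect and DMSO wells lacking enzyme for full effect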
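Material – in-house recombinant HK5 (HKDC1) enzyme · Quantity – HKDC1 at 5 µg/mL · Buffer or medium – pH 8.0 Tris buffer with 10 mM MgCl2 · Reagent – glucose with 1 mM ATP · Dosing – single 20 µM dose · Times – reaction time 90 min, room temperature, protected from light · Technique – resorufin fluorescence at 613 nm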
UCH37 DUB inh: inhibitors of human UCH37 deubiquitinase, primary screen, biochemical, Ub-AMC cleavage, fluorescence | Ubiquitin carboxyl-terminal hydrolase isozyme L5 (Homo sapiens), Q9Y5K5 | purified proteasome/UCH37 | inhibition, % (test concentration not listed) | 0.33% of 330,000 active | AID 588478, 2011;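 active = mean inhibition over replicate wells above about 20%, limit read from the data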;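 also: 0% = compound-free wells with enzyme and 100% = wells lacking proteasome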
Target sequence (Q9Y5K5 whole entry, looked up): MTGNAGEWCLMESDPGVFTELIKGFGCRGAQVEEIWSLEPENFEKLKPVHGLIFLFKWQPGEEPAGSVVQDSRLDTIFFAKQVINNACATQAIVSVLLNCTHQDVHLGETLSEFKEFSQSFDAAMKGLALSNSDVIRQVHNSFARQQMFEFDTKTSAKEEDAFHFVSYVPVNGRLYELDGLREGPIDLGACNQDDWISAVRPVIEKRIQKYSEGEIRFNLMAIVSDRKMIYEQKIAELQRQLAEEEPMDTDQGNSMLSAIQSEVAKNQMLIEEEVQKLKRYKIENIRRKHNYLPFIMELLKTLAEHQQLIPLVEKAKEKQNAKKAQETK
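system = Proteasome-associated human UCH37 deubiquitinase | amount = 0.15 nM proteasome as dispensed | medium = pH 7.4 Tris-HCl (50 mM) with ovalbumin, ATP-MgCl2, DTT | incubation = 30 min preincubation with enzyme, 25 min cleavage at room temperature | detection = AMC fluorescence 355/460 nm | read-out basis = percent inhibition | controls = no-proteasome and no-compound wells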
The depositor's hits bear a star; . = no result given.

SMILES | aDG glyco up | PfG6PD inh | Beta2AR agonist | Cardio protect | HKDC1 inh | UCH37 DUB inh
COc1ccc(O)c(/C=N/Nc2nc(C)cc(-c3ccccc3)n2)c1 | 0.0 | 3.1 | 13.4 | 66.0* | -5.1 | .
Cc1cccc(N2C(=O)N3[C@H]4c5ccccc5OC[C@@H]4[C@@H](c4ccccc4)[C@@]3(C)C2=O)c1 | -0.1 | 5.8 | -0.3 | -3.9 | 6.8 | 26.2*
N#Cc1cn(Cc2cccc(Cl)c2)c2ccccc12 | 0.9 | -23.4 | 1.6 | -2.7 | 7.0 | -8.0
Cc1ccc(S(=O)(=O)N=C2CN(C)C(=O)N2C)cc1 | . | . | . | . | . | -0.3
COc1ccc(-c2nn(-c3ccccc3)cc2/C=C/C(=O)OCC(=O)Nc2ccc(C#N)cc2)cc1 | 0.0 | 6.6 | 55.1* | 3.6 | -3.0 | -23.6
COc1ccccc1C=NNC(=O)CNC(=O)c1ccccc1 | . | . | . | . | . | 1.8
COc1ccc(NC(=S)NC(=O)c2ccc(Br)o2)cc1 | 0.0 | 11.4 | -2.6 | -2.3 | -3.8 | 4.2
COc1cc(/C=N/NC(=O)c2cnn3c(C)cc(-c4ccccc4)nc23)ccc1O | -0.7 | 10.8 | 12.9 | 75.5* | -2.9 | .
COc1ccc([N+](=O)[O-])cc1NC(=O)CC1SC(=Nc2cccc(C)c2C)N(N=Cc2cccc(OC)c2OC)C1=O (stereo not given) | . | . | . | . | . | 4.4
CCC(=O)N(C)CCc1cc2c(c(OC)c1C=NNS(=O)(=O)c1ccc(C)cc1)OCO2 | . | . | . | . | . | 3.1
O=C(/C=C/c1ccc(Cl)cc1)N(Cc1ccccc1)c1ccccn1 | -0.1 | -5.6 | -6.9 | -9.2 | 3.5 | 27.2*
O=C(Cc1cc(=O)[nH][nH]1)NN=C/C=C/c1ccccc1 | . | . | . | . | . | 5.1
Cc1nc2ccccc2nc1OCc1ccccc1 | -0.3 | -8.9 | 1.9 | -11.0 | -2.0 | -0.2
O=C(NO)c1ccc(C(=O)N(C2CCCCC2)C2CCCCC2)cc1 | 0.2 | -39.5 | 15.7 | 80.6* | 1.9 | 3.2
COc1cc([N+](=O)[O-])cc(C=NNC(=O)C(C)Nc2ccccc2C)c1O (stereo not given) | . | . | . | . | . | 20.2*
O=[N+]([O-])/C=C/c1cn(Cc2ccccc2)c2ccccc12 | -0.4 | -4.6 | 83.0* | -14.0 | 20.2 | -4.4
COc1ccc(CNC[C@@H](CCCCN(C)Cc2ccc(OC)cc2)N2C[C@H](c3ccccc3)N(CCc3ccc(Cl)c(Cl)c3)C(=O)C2=O)cc1 | -0.8 | 22.5 | 102.2* | -33.4 | 9.4 | 4.6
COc1ccc(-c2nnc3sc(-c4ccco4)nn23)cc1OC | 0.1 | 14.6 | -0.5 | 58.1* | 6.7 | -3.9
COc1ccccc1NCC(=O)NN=C/C=C/c1ccccc1 | . | . | . | . | . | 2.2
O=C(O)c1cccc(Nc2nc(-c3cccnc3)nc3ccccc23)c1 | -0.2 | -8.7 | -6.4 | -0.4 | -3.3 | 3.5
CCN(CC)c1ccc(C=Nn2c(=S)[nH]nc(C)c2=O)cc1 | . | . | . | . | . | 1.3
CC1(C)CC(=NNC(=S)Nc2ccccc2F)c2cc(O)ccc2O1 | . | . | . | . | . | -41.3
O=C(NN=Cc1ccc(Cl)cc1)c1sccc1-n1cccc1 | . | . | . | . | . | 2.2
O=C(Cn1[nH]c(=O)c2ccccc2c1=O)NNC(=O)c1ccccc1 | 0.1 | -9.1 | -12.9 | 61.5* | 19.4 | 0.1
CCCOc1ccc(Cl)cc1/C=C1/C(=O)ON=C1C | -0.1 | 10.4 | 32.6 | 3.8 | 5.0 | 4.5
SMILES | aDG glyco up | PfG6PD inh | Beta2AR agonist | Cardio protect | HKDC1 inh | UCH37 DUB inh
COc1cc(/C=N/NC(=O)c2cccnc2)ccc1OS(=O)(=O)c1ccc(F)cc1 | 0.3 | 12.6 | 4.9 | 84.8* | -5.9 | .
Oc1cccc(/C=N/NC(=S)Nc2cccnc2)c1O | 0.5 | 18.7 | -2.2 | 23.0 | -0.8 | .
C[n+]1cn(CC(O)COCc2ccccc2)c2ccccc21 (stereo not given) | 0.2 | -6.2 | -0.3 | 1.4 | -2.8 | -0.2
COc1ccc(/C=C/c2ccc3c(Br)ccc(O)c3n2)cc1 | 0.2 | -14.3 | -5.2 | 61.8* | -9.3 | 2.0
O=C(CCC(=O)N/N=C/c1cc(Cl)cc(Cl)c1O)NCc1ccccc1 | 0.2 | -2.7 | 2.4 | 51.8* | 1.1 | .
CC(=NN1CCN(c2ccccn2)CC1)c1ccc([N+](=O)[O-])cc1 | . | . | . | . | . | 4.2
CCn1c(O)c(N=Nc2ccc(Cl)c(C(=O)O)c2)c2ccccc21 | 0.2 | -27.5 | 12.2 | 2.7 | 5.7 | 20.2*
Cc1cccc(C=Nn2c(-c3ccccn3)n[nH]c2=S)c1 | . | . | . | . | . | -0.7
COc1ccc(N(CC(=O)Nc2ccc3c(c2)OCO3)S(=O)(=O)c2ccccc2)c(OC)c1 | -0.2 | -3.8 | 1.6 | 53.7* | 3.8 | 1.2
CCOC(=O)N1CCN(c2ncnc3c2[nH]c2ccc(F)cc23)CC1 | 5.9* | 13.9 | -7.8 | -24.0 | 3.7 | -17.2
Cc1cc(O)c(C)c(O)c1/C=N/NC(=O)c1cccnc1 | 0.2 | -9.1 | 1.9 | 51.3* | -15.6 | .
CC1Cc2ccccc2N1C(=S)NC(=O)c1cccc(Br)c1 (stereo not given) | 0.0 | -12.3 | 3.3 | 68.6* | -1.3 | 3.6
CCOc1cc(C=NNC(=O)c2ccc(CSc3nncn3C)cc2)ccc1OCC(=O)N1CCOCC1 | . | . | . | . | . | 2.7
Cc1ccc(S(=O)(=O)NC2=C(N3CCN(Cc4ccccc4)CC3)C(=O)c3ccccc3C2=O)cc1 | 0.0 | 6.7 | 53.1* | -9.4 | 5.7 | 5.6
Cc1ccc(NC(=O)CCc2nc3ccccc3c(=O)[nH]2)cc1S(=O)(=O)N1CCOCC1 | -0.2 | -21.1 | 11.5 | 86.2* | -1.5 | 5.8
Cc1ccnc(NC(c2ccccc2)c2ccc3cccnc3c2O)c1 (stereo not given) | 0.7 | -6.1 | -1.1 | 40.6 | -39.9 | 1.8
CCOC(=O)C(Cc1ccc(NC(=O)/C(=C/c2ccccc2)NC(=O)c2ccccc2)cc1)N1C(=O)c2ccccc2C1=O (stereo not given) | 0.0 | -11.8 | 4.4 | 42.3 | -5.5 | 2.7
Cc1cc(C)cc(C(=O)Nc2ccc(NC(=O)c3cccs3)cc2)c1 | 0.9 | 15.8 | -18.0 | 49.4* | 5.2 | -5.3
O=C(CCc1ccccc1)OCC(=O)c1ccc([N+](=O)[O-])cc1 | 0.1 | 40.8 | 1.5 | -0.7 | -9.2 | 0.4
O=C1[C@H]2[C@@H](c3ccc(C(F)(F)F)cc3)N[C@]3(CCCN(Cc4ccc(F)cc4)C3=O)[C@H]2C(=O)N1Cc1ccccc1 | -0.1 | 35.6 | . | 66.7* | . | .
Nc1nonc1-n1nnc(C(=O)NN=Cc2ccccc2Cl)c1COc1ccc(F)cc1 | . | . | . | . | . | 3.5
O=c1c(=Cc2cc([N+](=O)[O-])cc([N+](=O)[O-])c2O)sc2nc3ccccc3n12 | . | . | . | . | . | 27.0*
O=C(CON=Cc1cccc([N+](=O)[O-])c1)NC1CCCCC1 | . | . | . | . | . | 2.8
O=C(CNC(=O)c1ccncc1)NN=Cc1cc(Br)ccc1O | . | . | . | . | . | -2.5
OC(COc1ccc2cc(Br)ccc2c1)CN1CCCC1 (stereo not given) | 4.7* | -3.3 | 25.0 | -0.8 | 8.9 | 7.5

Screening results deposited in PubChem by several laboratories.
